The results in this text go back to PubChem BioAssay AID617 (SRMLSC, 2007).

Molecules are shown by their SMILES. pIC50: −log10 of the molar value. Where only a bound is given, the exact number is not on record here.

The experiment has as its system E. coli BW25113 ΔtolC growth inhibition, OD615. Briefly: E. coli ΔtolC antibacterial growth inhibition – strain BW25113 ΔtolC::kan, dose response (AID 617). The essentials:
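Material: E. coli BW25113 ΔtolC::kan bacteria; input: inoculum from 1:1000-diluted 1.5 h subculture; medium: kanamycin-containing LB broth, 50 µg/mL; dosing: compounds in serially diluted dose-response series; incubation: 20 h exposure at 37 °C; measured by: absorbance at 615 nm; control set: chloramphenicol control, 30 µM final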
`O=C(CSc1nc2nc(-c3cccs3)cc(C(F)(F)F)c2c(=O)[nH]1)NCc1ccco1`: the pIC50 (in general, the negative decadic logarithm of the IC50, by convention in mol/L) was 5.26.
For the compound `O=C(Nc1ccc2c(c1)CCC2)C1COc2ccccc2O1` (stereo unspecified), the pIC50 was 4.91.
The same measure for `Cc1cccc(NC(=O)CSc2nnc(-c3cc(C)n(-c4ccccc4)c3C)o2)c1C`: 4.85; for `CC1CCCN(S(=O)(=O)c2ccc(NC(=O)Cn3nnc(-c4ccccc4F)n3)cc2)C1` (stereo unspecified): 4.58; for `Cc1ccc(-c2csc(N(CC3CCCO3)C(=O)c3ccco3)n2)cc1` (stereo unspecified): 4.68.
The same measure for `Cc1ccc2ccc(S(=O)(=O)n3nc(C)cc3C)cc2c1`: 4.84.
With `O=C1CCCc2nc3nc4ccccc4n3cc21`, the pIC50 was 4.77.
As for `CCOC(=O)c1cc2c(ccn2C)n1Cc1ccccc1C`, the figure is 4.56; as for `N#Cc1nc(COc2ccc(Br)cc2)oc1NCCCn1ccnc1`, 4.63; as for `c1ccc(-c2csc(N3CCN(c4ccccn4)CC3)n2)cc1`, 5.05.
The same measure for `COc1ccccc1OCC(=O)N(Cc1nc(-c2ccccc2)no1)C1CCCCC1`: 4.90; for `CCOC(=O)CCSc1nc2c(c(C(F)(F)F)c1C#N)CCC2`: 4.86; for `O=C(c1cc2nc(-c3ccco3)cc(C(F)(F)F)n2n1)N1CCN(c2ccccc2)CC1`: 4.99.
As for `CCc1nc2ccccc2c(=O)n1NC(=O)c1c(O)c2cccc3c2n(c1=O)CCC3`, the figure is 4.91; as for `CCC(C(=O)Nc1ccccc1OC)n1c(C(=O)OC)cc2ccsc21` (stereo unspecified), 4.96; as for `CN(C)[C@@H]1C(=O)C(C(N)=O)=C(O)[C@@]2(O)C(=O)C3=C(O)c4c(O)ccc(Cl)c4[C@@H](O)[C@H]3C[C@@H]12`, above 6.70.
On to `Cc1cc(NC(=O)COC(=O)C(Nc2ccc(C(F)(F)F)cc2Cl)C(C)C)no1` (stereo unspecified), for which the pIC50 was 5.27.
As for `O=C(NC1CCCCC1)c1nc2c(nnn2Cc2ccccc2Cl)c(=O)[nH]1`, the figure is 5.21.
Consider `O=C(CN1CCN(c2nc(-c3ccc(F)cc3)cs2)CC1)NCc1ccc2c(c1)OCO2`, for which the pIC50 is 4.95.
As for `O=C(NC1CCCCCCC1)c1ccccc1O`, the figure is 5.05.
As for `CC(C)C(c1nnnn1C1CCCC1)N1CCCc2ccccc21` (stereo unspecified), the pIC50 is 4.80.
For `CC(O)c1c(OCc2ccccc2)ncnc1OCc1ccccc1` (stereo unspecified), the pIC50 is 4.97.
With `O=C(c1cc(-c2ccccc2)on1)N1CCN(Cc2ccc3c(c2)OCO3)CC1`, the pIC50 was 4.68.
As for `COc1ccc(Cl)cc1CN1CCN(c2nc(C)cc(C)c2C#N)CC1`, the figure is 4.88; as for `Cc1nn(-c2nc3ccccc3[nH]2)c(N)c1-c1ccccc1`, 4.23; as for `CSCSC1=C(C#N)C(c2ccc(Cl)cc2)C(C(C)=O)=C(C)N1` (stereo unspecified), 5.04.
As for `O=C(C1CCCCC1)N1CCC(c2nc3c(nnn3Cc3c(F)cccc3Cl)c(=O)[nH]2)CC1`, the figure is 4.74.
As for `O=C(NCCc1ccccc1)c1nc2c(nnn2Cc2ccccc2Cl)c(=O)[nH]1`, the pIC50 is 5.33.
For the compound `COc1ccccc1-n1c(=O)oc2ccc(Cl)cc2c1=O`, the pIC50 was 5.83.
As for `c1ccc(CCN2CCN(c3ncnc4c3cnn4-c3ccccc3)CC2)cc1`, the figure is 4.97.
The same measure for `COC(=O)C1=C(C)N(C)C(C)=C(C(=O)OC)C1c1ccc(F)c(Br)c1`: 4.70; for `Cc1ccc(Nc2cc(C)nn2-c2nc(C)cc(=O)[nH]2)cc1`: 6.74.
As for `Cc1cccc2cc(C(c3nnnn3CC3CCCO3)N3CCc4ccccc4C3)c(=O)[nH]c12` (stereo unspecified), the figure is 4.45; as for `O=S(=O)(NCCSc1ccc(Cl)cc1)c1ccc2c(c1)OCCO2`, 5.05.
Consider `Oc1cccc(Nc2nc(NCC3CCCO3)c3ccccc3n2)c1` (stereo unspecified), for which the pIC50 was 5.33.
The same measure for `Cc1ccc(N(CC(=O)Nc2cccc(C)c2)S(=O)(=O)c2cccc3nonc23)cc1`: 4.43; for `Cc1ccc(NC(=O)N2CCC(c3nc4c(nnn4Cc4cccc(Cl)c4)c(=O)[nH]3)CC2)cc1`: 4.87; for `COc1ccc(-c2cnc(SCC(=O)Nc3cc(C)on3)n2Cc2ccco2)cc1`: 4.45.
As for `CCC(=NCc1ccc2c(c1)OCO2)c1c(O)n(C2CCCCC2)c(=O)[nH]c1=O`, the figure is 4.92; as for `CC(C)(C)c1csc(NC(=O)c2ccc(Cl)s2)n1`, 4.53; as for `Cc1cc(Cl)ccc1OCC(=O)Nc1ccccc1N1CCOCC1`, 5.06.
On to `Cc1cc(=O)[nH]c(-n2nc(C)cc2C)n1`, for which the negative logarithm of the IC50 (pIC50) is 5.18.
As for `Clc1ccc2nc(CN3CCCc4ccccc43)cn2c1`, the pIC50 is 4.59.
The same measure for `CCOC(=O)Cc1csc(NC(=O)c2csc3c2CCCC3)n1`: 4.79; for `O=C(CNCCC1=CCCCC1)Nc1ccccc1N1CCCCC1`: 4.95; for `O=c1cc(O)c2c(=O)n3c4c(cccc4c2o1)CCC3`: 5.55.
As to `CCn1c(=O)c2cc(C(=O)N3CCN(C(=O)c4ccco4)CC3)sc2c2ccccc21`, the pIC50 is 5.20.
As for `COc1cccc(NC(=O)N2CCN(c3cccc(C)c3C)CC2)c1`, the pIC50 is 4.87.
As for `CCOC(=O)c1c(-c2ccccc2)oc2ccc(OC(=O)N(C)C)cc12`, the figure is 5.04; as for `CC(C)Sc1nc(NCc2ccco2)c2c3c(sc2n1)COC(C)(C)C3`, 4.69; as for `O=C(Nc1nnc(C2CC2)s1)c1cc(-c2ccccc2)nn1-c1ccccc1`, 5.19.
Turning to `CCCCCC(=O)Nc1ccccc1N1CCN(c2ccccc2)CC1`, the pIC50 was 4.69.
As for `O=C(Nc1nc2n(n1)C(c1ccc(Cl)cc1)CC(c1ccc(Cl)cc1)N2)c1ccco1` (stereo unspecified), the figure is 5.33; as for `Cc1ccc(CN2C(=O)NC(=O)C3(Cc4c(nc5ccccn5c4=O)N4CCCCCC43)C2=O)cc1` (stereo unspecified), 4.65; as for `Fc1ccc(Br)cc1C1C=C(c2ccc(Br)s2)Nc2ncnn21` (stereo unspecified), 5.28.
As for `CCCc1nc(SCC(=O)N2CCCc3ccccc32)c2c(=O)n(C)c(=O)n(C)c2n1`, the figure is 4.94.
`CCCCSC1=C(C#N)C(c2ccccc2C)C(C(=O)OCC)C(=O)N1` (stereo unspecified): the pIC50 was 4.94.
In the case of `CCn1cc(C(=O)OCC(=O)OC2CC(C)CCC2C(C)C)c(=O)c2ccc(C)nc21` (stereo unspecified), the pIC50 is 5.12.
Consider `COC(=O)c1cccc(-n2nnnc2SCC(=O)Nc2nc3c(s2)CCCC3)c1`, for which the pIC50 was 4.80.
The same measure for `CC1CN(c2oc(COc3ccc(Cl)cc3Cl)nc2C#N)CC(C)O1` (stereo unspecified): 4.99; for `CC(C)c1nc(N2CCN(C(=O)c3ccco3)CC2)c2c3c(sc2n1)CCCC3`: 4.87; for `COc1ccccc1-c1noc(CCC(=O)Nc2cccc(C(F)(F)F)c2)n1`: 4.80.
As for `COc1ccc(C/C(O)=C(\C#N)c2nc3ccccc3s2)cc1`, the figure is 5.29.
The same measure for `CCCCCCn1c(N2CCN(c3ccccc3)CC2)nc2c1c(=O)n(C)c(=O)n2C`: 4.99; for `CCCCn1nc(NC(=O)c2cccs2)c2cc3ccccc3nc21`: 5.08; for `CCSc1nnc(NC(=O)CSc2nccn2-c2cccc(C)c2C)s1`: 5.28.
For the compound `Fc1cccc2sc(Nc3nnc(-c4ccco4)o3)nc12`, the pIC50 was 5.55.
Turning to `O=C(CN(C1CC1)S(=O)(=O)c1ccc(S(=O)(=O)NC2CCCCC2)cc1)Nc1ccccc1`, the pIC50 is 4.98.
In the case of `Cc1cccc(N2CCN(C(=O)c3cc4n(n3)C(C(F)(F)F)CC(c3ccco3)N4)CC2)c1C` (stereo unspecified), the pIC50 was 5.17.
As for `Cc1onc(-c2c(F)cccc2Cl)c1C(=O)Nc1nc2c(s1)CCCC2`, the figure is 4.71; as for `CCCCn1c(N2CCC(Cc3ccccc3)CC2)nc2c1c(=O)[nH]c(=O)n2C`, 5.22; as for `O=C(Nc1nc(-c2cccs2)cs1)c1ccc(Cl)s1`, 4.58.
`Cc1ccc(S(=O)(=O)N(Cc2ccccc2)Cc2ccco2)cc1`: the pIC50 is 4.97.
The same measure for `c1ccc(Nc2nc(-c3cccs3)cs2)nc1`: 4.89.
As for `CCOC(=O)c1c(C)oc2ccc(NS(=O)(=O)c3ccc4c5c(cccc35)C(=O)N4)cc12`, the figure is 4.79.
The same measure for `Cc1cc(N2CCCCCC2)nc(-c2ccccc2O)n1`: 4.87; for `Cc1nn(Cc2ccccc2)c(C)c1C(=O)OCC(=O)c1cc(C)n(C2CC2)c1C`: 4.95; for `N=c1n(Cc2ccccc2)c2ccccc2n1CC(O)COc1ccccc1` (stereo unspecified): 4.67.
Turning to `COc1ccc(Nc2nc(N3CCCC3)c3ccccc3n2)cc1`, the pIC50 is 4.74.
As to `Cc1ccc(C(=O)Nc2nc(COc3ccccc3)cs2)s1`, the pIC50 is 4.00.
As for `O=C(NCc1ccccc1)c1c[nH]c2ccc(S(=O)(=O)Nc3ccc4c(c3)OCCO4)cc2c1=O`, the figure is 5.03; as for `CCNc1nc(SCc2ccccc2)nc(N2CCOCC2)n1`, 4.75.
For `Clc1ccc(Cl)c(-c2nn3c(COc4ccccc4)nnc3s2)c1`, the pIC50 is 6.11.
As for `Cc1ccc(S(=O)(=O)Nc2cccc3ncccc23)s1`, the figure is 5.78; as for `O=C(Nc1ccc(Cl)cc1)N(Cc1cccs1)Cc1cccs1`, 4.97.
As for `O=c1c2ccccc2nc(SCc2cn3ccsc3n2)n1-c1ccccc1F`, the figure is 4.63; as for `CC1CCc2cc(F)ccc2N1C(=O)c1cc2nc(-c3ccco3)cc(C(F)(F)F)n2n1` (stereo unspecified), 4.95.
As for `O=C(Nc1ccc2oc(Cc3ccc(Cl)cc3)nc2c1)c1cccnc1`, the figure is 4.27; as for `Cc1cc2c(cc(C(=O)OCC(=O)NCc3cccs3)n2C(C)C)o1`, 4.60; as for `COc1ccc(C2(O)CC3CCC(C2)N3c2cc(C)nc(-c3ccccc3)n2)cc1` (stereo unspecified), 4.93.
Turning to `CCOc1cc(C)c(Cl)cc1S(=O)(=O)n1nnc2ccccc21`, the pIC50 was 4.93.
The same measure for `CC1=C(C(=O)OCC(C)C)C(c2cc3c(cc2Br)OCO3)NC(=O)N1C` (stereo unspecified): 4.74; for `OC1(c2cccc(C(F)(F)F)c2)CCN(c2ncnc3c2[nH]c2ccc(F)cc23)CC1`: 5.80; for `N#Cc1nc(COc2ccc(Cl)cc2)oc1N1CCCCCC1`: 5.06.
For the compound `COC(=O)c1c(NC(=O)Cc2cccs2)sc2c1CCCC2`, the pIC50 is 5.05.
Consider `Fc1ccc(C(c2ccc(F)cc2)N2CCN(C/C=C/c3ccccc3)CC2)cc1`, for which the negative logarithm of the IC50 (pIC50) was 5.04.
